In ChEMBL document CHEMBL4038284, “Synthesis of novel quinoline-based 4,5-dihydro-1H-pyrazoles as potential anticancer, antifungal, antibacterial and antiprotozoal agents” (Eur J Med Chem, 2017):
Converted amounts (≈) assume the structure as drawn.

Legend:
Klebsiella pneumoniae [1] = experiment: Antibacterial activity against ESBL positive Klebsiella pneumoniae ATCC 700603 after 24 hrs by resazurin dye based microdilution assay; type: functional; settings: Klebsiella pneumoniae, 700603, 24 h
Method in brief: (§1)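 MIC taken as the lowest concentration giving visible inhibition and/or by resazurin (1 mg/mL). Gentamicin was the control. Run in duplicate, repeated at least three times.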

Klebsiella pneumoniae [2] = experiment: Antibacterial activity against carbapenemase positive Klebsiella pneumoniae BAA 1705 after 24 hrs by resazurin dye based microdilution assay; type: functional; settings: BAA 1705, 24 h; method in brief: as §1
Leishmania panamensis = experiment: Antileshmanial activity against EpiR/GFP fused Leishmania panamensis MHOM/CO/87/UA140 intracellular amastigotes infected in human […] cells after 72 hrs by flow cytometric method; type: functional, cell-based; settings: MHOM/CO/87/UA140, 72 h
Method in brief: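 PMA-treated U-937 cells (3 × 10^5 cells/mL) infected with stationary-phase GFP L. panamensis promastigotes (15:1), 3 h at 34 °C, then washed. After 24 h, compounds added at 50, 12.5, 3.125 and 0.78 µg/mL for 72 h at 37 °C. EC50 by Probit; triplicate, two experiments.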

Candida albicans [3] = experiment: Antifungal activity against Candida albicans ATCC 10231 incubated for 48 hrs under dark condition by broth microdilution method; type: functional; settings: ATCC 10231, 48 h
Method in brief: (§2)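 CLSI M27-A3 broth microdilution in RPMI-1640, DMSO ≤1%, compounds at 250-0.98 µg/mL final. Inoculum 1-5 × 10^3 CFU/mL. Incubated 48 h at 30 °C in a moist dark chamber, read at OD405. MIC80 and MIC50 taken from % inhibition dose-response curves (mean ± SEM, triplicate). Amphotericin B was the positive control.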

Cryptococcus neoformans [4] = experiment: Antifungal activity against Cryptococcus neoformans ATCC 32264 incubated for 48 hrs under dark condition by broth microdilution method; type: functional; settings: ATCC 32264, 48 h; method in brief: as §2
Candida albicans [5] = experiment: Growth inhibition of Candida albicans ATCC 10231 at 250 ug/ml incubated for 48 hrs under dark condition by broth microdilution method relative to control; type: functional; settings: ATCC 10231, 48 h, read-out: GI
Method in brief: (§3)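 CLSI M27-A3 broth microdilution in RPMI-1640, DMSO ≤1%. Inoculum 1-5 × 10^3 CFU/mL. Incubated 48 h at 30 °C, dark. % inhibition = 100 − (OD405 test − sterility control)/(OD405 growth control − sterility control), with growth and sterility control wells. Triplicate.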

Candida albicans [6] = experiment: Growth inhibition of Candida albicans ATCC 10231 at 125 ug/ml incubated for 48 hrs under dark condition by broth microdilution method relative to control; type: functional; settings: ATCC 10231, 48 h, read-out: GI; method in brief: as §3
Candida albicans [7] = experiment: Growth inhibition of Candida albicans ATCC 10231 at 62.5 ug/ml incubated for 48 hrs under dark condition by broth microdilution method relative to control; type: functional; settings: ATCC 10231, 48 h, read-out: GI; method in brief: as §3
Candida albicans [8] = experiment: Growth inhibition of Candida albicans ATCC 10231 at 31.25 ug/ml incubated for 48 hrs under dark condition by broth microdilution method relative to control; type: functional; settings: ATCC 10231, 48 h, read-out: GI; method in brief: as §3
Candida albicans [9] = experiment: Growth inhibition of Candida albicans ATCC 10231 at 15.62 ug/ml incubated for 48 hrs under dark condition by broth microdilution method relative to control; type: functional; settings: ATCC 10231, 48 h, read-out: GI; method in brief: as §3
Candida albicans [10] = experiment: Growth inhibition of Candida albicans ATCC 10231 at 7.8 ug/ml incubated for 48 hrs under dark condition by broth microdilution method relative to control; type: functional; settings: ATCC 10231, 48 h, read-out: GI; method in brief: as §3
Candida albicans [11] = experiment: Growth inhibition of Candida albicans ATCC 10231 at 3.4 ug/ml incubated for 48 hrs under dark condition by broth microdilution method relative to control; type: functional; settings: ATCC 10231, 48 h, read-out: GI
Cryptococcus neoformans [12] = experiment: Growth inhibition of Cryptococcus neoformans ATCC 32264 at 250 ug/ml incubated for 48 hrs under dark condition by broth microdilution method relative to control; type: functional; settings: ATCC 32264, 48 h, read-out: GI; method in brief: as §3
Cryptococcus neoformans [13] = experiment: Growth inhibition of Cryptococcus neoformans ATCC 32264 at 125 ug/ml incubated for 48 hrs under dark condition by broth microdilution method relative to control; type: functional; settings: ATCC 32264, 48 h, read-out: GI; method in brief: as §3
Cryptococcus neoformans [14] = experiment: Growth inhibition of Cryptococcus neoformans ATCC 32264 at 62.5 ug/ml incubated for 48 hrs under dark condition by broth microdilution method relative to control; type: functional; settings: ATCC 32264, 48 h, read-out: GI; method in brief: as §3
Cryptococcus neoformans [15] = experiment: Growth inhibition of Cryptococcus neoformans ATCC 32264 at 31.25 ug/ml incubated for 48 hrs under dark condition by broth microdilution method relative to control; type: functional; settings: ATCC 32264, 48 h, read-out: GI; method in brief: as §3
Cryptococcus neoformans [16] = experiment: Growth inhibition of Cryptococcus neoformans ATCC 32264 at 15.62 ug/ml incubated for 48 hrs under dark condition by broth microdilution method relative to control; type: functional; settings: ATCC 32264, 48 h, read-out: GI; method in brief: as §3
Cryptococcus neoformans [17] = experiment: Growth inhibition of Cryptococcus neoformans ATCC 32264 at 7.8 ug/ml incubated for 48 hrs under dark condition by broth microdilution method relative to control; type: functional; settings: ATCC 32264, 48 h, read-out: GI; method in brief: as §3
Cryptococcus neoformans [18] = experiment: Growth inhibition of Cryptococcus neoformans ATCC 32264 at 3.4 ug/ml incubated for 48 hrs under dark condition by broth microdilution method relative to control; type: functional; settings: ATCC 32264, 48 h, read-out: GI
Staphylococcus aureus [19] = experiment: Antibacterial activity against methicillin-sensitive Staphylococcus aureus ATCC 25923 after 24 hrs by resazurin dye based microdilution assay; type: functional; settings: ATCC 25923, 24 h; method in brief: as §1
Staphylococcus aureus [20] = experiment: Antibacterial activity against methicillin-resistant Staphylococcus aureus ATCC 43300 after 24 hrs by resazurin dye based microdilution assay; type: functional; settings: ATCC 43300, 24 h
Method in brief: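 Broth microdilution in Mueller Hinton broth, inoculum 5 × 10^5 – 8 × 10^5. Compound stocks diluted in MHB with 5% DMSO and 0.1% Tween 80. Incubation 24 h at 35-37 °C. MIC is the lowest concentration with visible growth inhibition and/or by resazurin (1 mg/mL) read-out. Gentamicin as control. Run in duplicate, replicated at least three times.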

Staphylococcus aureus [21] = experiment: Antibacterial activity against vancomycin-intermediate Staphylococcus aureus after 24 hrs by resazurin dye based microdilution assay; type: functional; method in brief: as §1
Escherichia coli = experiment: Antibacterial activity against Escherichia coli ATCC 25922 after 24 hrs by resazurin dye based microdilution assay; type: functional; settings: ATCC 25922, 24 h; method in brief: as §1
Pseudomonas aeruginosa = experiment: Antibacterial activity against Pseudomonas aeruginosa ATCC 27853 after 24 hrs by resazurin dye based microdilution assay; type: functional; settings: ATCC 27853, 24 h; method in brief: as §1
Neisseria gonorrhoeae = experiment: Antibacterial activity against beta lactamase positive Neisseria gonorrhoeae ATCC 31426 by oxidase test; type: functional
Method in brief: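 Agar dilution MIC on GC agar with 1% isovitalex containing increasing compound concentrations. Plates inoculated with about 1×10^4 CFU (5 µL). MIC is the lowest concentration that inhibited growth, with growth confirmed by oxidase test. Run in duplicate, repeated at least three times.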

Plasmodium falciparum = experiment: Antiplasmodial activity against chloroquine-sensitive Plasmodium falciparum 3D7 assessed as reduction in parasitic LDH activity after 48 hrs by Malstat reagent based […] method; type: functional; settings: 3D7, 48 h
Method in brief: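 Unsynchronized P. falciparum 3D7 at 0.5% parasitemia and 1% hematocrit in RPMI with 3% Albumax II. Exposed to 100, 25, 6.25 and 1.56 µg/mL for 48 h at 37 °C under 90% N2/5% CO2/5% O2. After three freeze-thaw cycles, LDH measured with Malstat and NBT/PES, 1 h in the dark, read at 650 nm. IC50 by Probit; triplicate, ≥2 experiments.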

U-937 = experiment: Cytotoxicity against human U937 cells after 72 hrs by MTT assay; type: cell-based; settings: u-937, 72 h
Method in brief: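 Exponentially growing U-937 at 1 × 10^5 cells/mL in RPMI-1640 with 10% FBS were exposed to 200, 50, 12.5 and 3.125 µg/mL for 72 h at 37 °C, 5% CO2. MTT for 3 h, stopped with isopropanol/SDS, formazan read at 570 nm, blank-corrected. LC50 by Probit from % viability against untreated cells. Triplicate, at least two independent experiments.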

Trypanosoma cruzi = experiment: Antitrypanosomal activity against Trypanosoma cruzi Tulahuen intracellular amastigote harboring LacZ infected in human U937 cells after 72 hrs by CPRG/Nonidet reagent based spectrophotometric method; type: functional, cell-based; settings: U-937, 72 h
Method in brief: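 U-937 cells at 2.5 × 10^5 cells/mL in RPMI-1640 with 10% serum and 0.1 µg/mL PMA were infected with β-galactosidase-transfected Tulahuen epimastigotes at 5 parasites per cell. Infected cells were exposed to 50, 12.5, 3.125 and 0.78 µg/mL for 72 h. CPRG (100 uM) and 0.1% Nonidet P-40 were added for 3 h, read at 570 nm. EC50 by Probit. Triplicate, at least two experiments; benznidazole as reference.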

For `Clc1cc(Cl)cc(N2N=C(c3ccccc3)CC2c2cccc(Nc3ccnc4cc(Cl)ccc34)c2)c1` (stereo not given), the MIC (Klebsiella pneumoniae [1]) was > 1000 µg/mL, the MIC (Klebsiella pneumoniae [2]) was > 1000 µg/mL and the EC50 (Leishmania panamensis) was 17.8 µg/mL (≈ 32.8 µM). For the same molecule, the MIC50 (Candida albicans [3]) was ≥ 250 µg/mL, the MIC80 (Candida albicans [3]) was ≥ 250 µg/mL and the MIC50 (Cryptococcus neoformans [4]) was ≥ 250 µg/mL. The MIC80 (Cryptococcus neoformans [4]) was ≥ 250 µg/mL, the inhibition of growth at 250 µg/mL (Candida albicans [5]) was 11.2% and the inhibition of growth at 125 µg/mL (Candida albicans [6]) was 2.17%. The inhibition of growth at 62.5 µg/mL (Candida albicans [7]) was 0%, the inhibition of growth at 31.25 µg/mL (Candida albicans [8]) was 0% and the inhibition of growth at 15.62 µg/mL (Candida albicans [9]) was 0%. For the same molecule, the inhibition of growth at 7.8 µg/mL (Candida albicans [10]) was 0%, the inhibition of growth at 3.4 µg/mL (Candida albicans [11]) was 0% and the inhibition of growth at 250 µg/mL (Cryptococcus neoformans [12]) was 7.5%. The inhibition of growth at 125 µg/mL (Cryptococcus neoformans [13]) was 3.29%, the inhibition of growth at 62.5 µg/mL (Cryptococcus neoformans [14]) was 3.07% and the inhibition of growth at 31.25 µg/mL (Cryptococcus neoformans [15]) was 2.16%. The inhibition of growth at 15.62 µg/mL (Cryptococcus neoformans [16]) was 1.36%, the inhibition of growth at 7.8 µg/mL (Cryptococcus neoformans [17]) was 0% and the inhibition of growth at 3.4 µg/mL (Cryptococcus neoformans [18]) was 0%. For the same molecule, the MIC (Staphylococcus aureus [19]) was > 1000 µg/mL, the MIC (Staphylococcus aureus [20]) was > 1000 µg/mL and the MIC (Staphylococcus aureus [21]) was > 1000 µg/mL. The MIC (Escherichia coli) was > 1000 µg/mL, the MIC (Pseudomonas aeruginosa) was > 1000 µg/mL and the MIC (Neisseria gonorrhoeae) was > 1000 µg/mL. The EC50 (Plasmodium falciparum) was 12.5 µg/mL (≈ 23.1 µM), the LC50 (U-937) was > 200 µg/mL and the EC50 (Trypanosoma cruzi) was 32.6 µg/mL (≈ 60 µM).
